{"data": "Measured values collected from several papers", "effect on": "cell growth or viability", "note": "Compare with care: the assays were run in different laboratories."}
{"Compound": "Cc1cnc(CNC(=O)c2c(=O)c3ccc(N4CCCN(C)CC4)nc3n3c2sc2ccccc23)cn1", "cell line": "HK-1", "technique": "MTS", "time": "72 h", "endpoint": "IC50", "value": "1000 nM"}
{"Compound": "CO[C@H]1[C@H](O[C@H]([C@H]2O[C@@H](n3ccc(=O)[nH]c3=O)[C@H](O)[C@@H]2O)[C@H](NCCCNC(=O)[C@@H](NC(=O)[C@@H](NC(=O)N[C@H](C(=O)O)C(C)C)[C@@H]2CCN=C(N)N2)[C@@H](O)C(C)C)C(=O)O)O[C@H](CN)[C@H]1O", "cell line": "MDA-MB-453", "technique": "WST-1", "endpoint": "IC50", "value": "> 35000 nM"}
{"Compound": "COC(=O)[C@H]1[C@@H](O)[C@@]2(O)c3c(OC)cc(O[C@@H]4O[C@@H]([C@H](O)CO)CO[C@H]4OC)cc3O[C@@]2(c2ccc(OC)cc2)[C@@H]1c1ccccc1", "cell line": "HK-1", "technique": "MTS", "time": "72 h", "endpoint": "IC50", "value": "5 nM"}
{"Compound": "Cc1nc(Nc2ncc(C(=O)Nc3c(C)cccc3Cl)s2)cc(N2CC[C@H](O)C2)n1", "cell line": "RS4-11", "technique": "ATP luminescence", "tested at": "10 µM", "time": "72 h", "endpoint": "inhibition", "value": "46%"}
{"Compound": "N/C(=N\\O)c1ccc(-c2cc(CNc3cccc4cccnc34)on2)cc1", "cell line": "NCI-H460", "technique": "MTS", "time": "72 h", "endpoint": "IC50", "value": "95100 nM"}
{"Compound": "CO[C@H]1[C@H](O[C@H]([C@H]2O[C@@H](n3ccc(=O)[nH]c3=O)[C@H](O)[C@@H]2O)[C@H](NCCCNC(=O)[C@@H](NC(=O)[C@@H](NC(=O)N[C@H](C(=O)O)C(C)C)[C@@H]2CCN=C(N)N2)[C@@H](OC(=O)CCCCCCCCCCCCN(O)C(=N)N)C(C)C)C(=O)O)O[C@H](CN)[C@H]1O", "cell line": "MDA-MB-453", "technique": "WST-1", "endpoint": "IC50", "value": "880 nM"}
{"Compound": "CCCCCCCCCCCCCCCCCCOc1cccc(CC(=O)OCC[N+](CC)(CC)CC)c1", "cell line": "NCI-H460", "technique": "SRB", "tested at": "10 µM", "endpoint": "inhibition", "value": "33%"}
{"Compound": "CN1CCC(NC2CCc3[nH]c4c(C(N)=O)ccc(-c5ccccc5Cl)c4c3C2)CC1 (stereo not shown)", "cell line": "MX1", "time": "96 h", "endpoint": "IC50", "value": "19.5 nM"}
{"Compound": "C[C@H](Nc1ccc2c(c1)OCCn1cc(N3C(=O)OC[C@H]3C(F)F)nc1-2)C(N)=O", "cell line": "MDA-MB-453", "technique": "ATP luminescence", "time": "5 days", "endpoint": "EC50", "value": "45.7 nM"}
{"Compound": "COc1cc([C@@H]2c3cc4c(cc3[C@@H](O[C@@H]3O[C@@H]5CO[C@@H](C)O[C@H]5[C@H](O)[C@H]3O)[C@H]3COC(=O)[C@H]23)OCO4)cc(OC)c1O", "cell line": "SNU-638", "technique": "SRB", "time": "72 h", "endpoint": "IC50", "value": "590 nM"}
{"Compound": "Nc1ccn([C@@H]2O[C@H](CO)[C@@H](O)C2(F)F)c(=O)n1", "cell line": "HCCC9810", "technique": "CCK-8", "endpoint": "IC50", "value": "2030 nM"}
{"Compound": "COc1cccc2c1C(=O)c1c(O)c3c(c(O)c1C2=O)C[C@@](O)(C(=O)CO)C[C@@H]3O[C@H]1C[C@H](N)[C@H](O)[C@H](C)O1", "cell line": "MX1", "time": "96 h", "endpoint": "IC50", "value": "22.5 nM"}
{"Compound": "Cc1sc2c(c1C)C(c1ccc(Cl)cc1)=N[C@@H](CC(=O)NCCCCNC(=O)COc1cccc3c1C(=O)N(C1CCC(=O)NC1=O)C3=O)c1nnc(C)n1-2 (stereo partly shown)", "cell line": "MDA-MB-453", "technique": "CCK-8", "time": "72 h", "endpoint": "IC50", "value": "2720 nM"}
